Consider 10 compounds from ChEMBL document CHEMBL3044643, “Chemical composition and antifungal activity of Arnica longifolia, Aster hesperius, and Chrysothamnus nauseosus essential oils” (2007).

Structures are written as SMILES. Active and inactive are the calls of the source. No cut-off for these calls is given here.

For assay [1], the system named is Botrytis cinerea. As to the kind of experiment: Antifungal activity against Botryotinia fuckeliana assessed as growth inhibition at 3.0 uM after 72 hr by 96-well microdilution broth assay. It counts as functional. Conditions: read-out: GI. An outline of the steps: (§1)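 96-well microdilution broth dose–response. Final treatment concentrations were 0.3, 3.0 and 30.0 µM, alongside an azoxystrobin fungicide standard. Plates were lidded and incubated in a growth chamber, and growth was read as absorbance at 620 nm. Each concentration was run in duplicate, with three independent experiments. Results are reported as mean growth inhibition with standard errors for each fungus and dose.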
In general terms: In broth dilution the organism is exposed to a series of concentrations in liquid medium.

In assay [2] the test system is Colletotrichum fragariae. As to the kind of experiment: Antifungal activity against Colletotrichum fragariae assessed as size of growth inhibitory zone at concentration of 2 mM in volume of 4 ul of acetone measured after 4 days by TLC based direct bioautography assay. It counts as functional. An outline of the steps: (§2)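 Direct TLC bioautography on silica plates, dose–response from 2 to 12 µL of a 2 mM solution spotted per plate. Benomyl, cyprodinil, azoxystrobin and captan served as standards at 2 µL of 2 mM in ethanol. Inhibitory zone size was measured 4 days after treatment. Experiments were repeated multiple times, and mean zones were compared by ANOVA with Fisher's protected LSD (P 0.05).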

Assay [3] concerns Colletotrichum acutatum. The assay can be described thus: Antifungal activity against Colletotrichum acutatum assessed as size of growth inhibitory zone at concentration of 2 mM in volume of 2 ul of acetone measured after 4 days by TLC based direct bioautography assay. The assay is classed as functional. An outline of the steps:
as §2

For assay [4], the system named is Colletotrichum acutatum. The assay can be described thus: Antifungal activity against Colletotrichum acutatum assessed as size of growth inhibitory zone at concentration of 2 mM in volume of 12 ul of acetone measured after 4 days by TLC based direct bioautography assay. The assay is classed as functional. An outline of the steps:
as §2

The test system of assay [5] is Colletotrichum fragariae. As to the kind of experiment: Antifungal activity against Colletotrichum fragariae assessed as size of growth inhibitory zone at concentration of 2 mM in volume of 8 ul of acetone measured after 4 days by TLC based direct bioautography assay. It counts as functional. An outline of the steps: as §2
A further assay has as its system Fusarium oxysporum. As to the kind of experiment: Antifungal activity against Fusarium oxysporum assessed as growth inhibition at 0.3 to 30 uM after 72 hr by 96-well microdilution broth assay. It counts as functional, organism-based. An outline of the steps: as §1
Assay [6] has as its system Colletotrichum acutatum. As to the kind of experiment: Antifungal activity against Colletotrichum acutatum assessed as growth inhibition at 0.3 to 30 uM after 72 hr by 96-well microdilution broth assay. The assay is classed as functional, organism-based. An outline of the steps: as §1
Assay [7] has as its system Colletotrichum gloeosporioides. As to the kind of experiment: Antifungal activity against Colletotrichum gloeosporioides assessed as size of growth inhibitory zone at concentration of 2 mM in volume of 4 ul of acetone measured after 4 days by TLC based direct bioautography assay. It counts as functional. An outline of the steps:
as §2

The test system of assay [8] is Colletotrichum fragariae. The assay can be described thus: Antifungal activity against Colletotrichum fragariae assessed as growth inhibition at 0.3 to 30 uM after 72 hr by 96-well microdilution broth assay. It counts as functional, organism-based. An outline of the steps:
as §1

Assay [9] deals with Colletotrichum fragariae. The assay can be described thus: Antifungal activity against Colletotrichum fragariae assessed as size of growth inhibitory zone at concentration of 2 mM in volume of 6 ul of acetone measured after 4 days by TLC based direct bioautography assay. The assay is classed as functional. An outline of the steps: as §2
In assay [10] the test system is Colletotrichum gloeosporioides. As to the kind of experiment: Antifungal activity against Colletotrichum gloeosporioides assessed as size of growth inhibitory zone at concentration of 2 mM in volume of 12 ul of acetone measured after 4 days by TLC based direct bioautography assay. The assay is classed as functional. An outline of the steps: as §2
The test system of assay [11] is Colletotrichum gloeosporioides. The assay can be described thus: Antifungal activity against Colletotrichum gloeosporioides assessed as size of growth inhibitory zone at concentration of 2 mM in volume of 8 ul of acetone measured after 4 days by TLC based direct bioautography assay. It counts as functional. An outline of the steps: as §2
In assay [12] the test system is Colletotrichum fragariae. As to the kind of experiment: Antifungal activity against Colletotrichum fragariae assessed as size of growth inhibitory zone at concentration of 2 mM in volume of 10 ul of acetone measured after 4 days by TLC based direct bioautography assay. It counts as functional. An outline of the steps: as §2
Assay [13] has as its system Colletotrichum acutatum. The assay can be described thus: Antifungal activity against Colletotrichum acutatum assessed as size of growth inhibitory zone at concentration of 2 mM in volume of 4 ul of acetone measured after 4 days by TLC based direct bioautography assay. The assay is classed as functional. An outline of the steps:
as §2

The test system of assay [14] is Colletotrichum acutatum. The assay can be described thus: Antifungal activity against Colletotrichum acutatum assessed as size of growth inhibitory zone at concentration of 2 mM in volume of 6 ul of acetone measured after 4 days by TLC based direct bioautography assay. The assay is classed as functional. An outline of the steps: as §2
The subject of assay [15] is Colletotrichum gloeosporioides. As to the kind of experiment: Antifungal activity against Colletotrichum gloeosporioides assessed as size of growth inhibitory zone at concentration of 2 mM in volume of 6 ul of acetone measured after 4 days by TLC based direct bioautography assay. It counts as functional. An outline of the steps: as §2
In assay [16] the test system is Colletotrichum fragariae. The assay can be described thus: Antifungal activity against Colletotrichum fragariae assessed as size of growth inhibitory zone at concentration of 2 mM in volume of 2 ul of acetone measured after 4 days by TLC based direct bioautography assay. The assay is classed as functional. An outline of the steps:
as §2

Assay [17] deals with Colletotrichum acutatum. As to the kind of experiment: Antifungal activity against Colletotrichum acutatum assessed as size of growth inhibitory zone at concentration of 2 mM in volume of 10 ul of acetone measured after 4 days by TLC based direct bioautography assay. The assay is classed as functional. An outline of the steps:
as §2

Assay [18] has as its system Colletotrichum gloeosporioides. The assay can be described thus: Antifungal activity against Colletotrichum gloeosporioides assessed as growth inhibition at 0.3 to 30 uM after 72 hr by 96-well microdilution broth assay. The assay is classed as functional, organism-based. An outline of the steps:
as §1

The subject of assay [19] is Botrytis cinerea. As to the kind of experiment: Antifungal activity against Botryotinia fuckeliana assessed as growth inhibition at 0.3 uM after 72 hr by 96-well microdilution broth assay. The assay is classed as functional. To be noted: read-out: GI. An outline of the steps: as §1
Assay [20] relates to Colletotrichum gloeosporioides. The assay can be described thus: Antifungal activity against Colletotrichum gloeosporioides assessed as size of growth inhibitory zone at concentration of 2 mM in volume of 10 ul of acetone measured after 4 days by TLC based direct bioautography assay. The assay is classed as functional. An outline of the steps: as §2
Assay [21] has as its system Colletotrichum acutatum. As to the kind of experiment: Antifungal activity against Colletotrichum acutatum assessed as size of growth inhibitory zone at concentration of 2 mM in volume of 8 ul of acetone measured after 4 days by TLC based direct bioautography assay. It counts as functional. An outline of the steps: as §2
Assay [22] concerns Colletotrichum gloeosporioides. The assay can be described thus: Antifungal activity against Colletotrichum gloeosporioides assessed as size of growth inhibitory zone at concentration of 2 mM in volume of 2 ul of acetone measured after 4 days by TLC based direct bioautography assay. The assay is classed as functional. An outline of the steps:
as §2

The next assay deals with Phomopsis obscurans. As to the kind of experiment: Antifungal activity against Phomopsis obscurans assessed as growth inhibition at 0.3 to 30 uM after 72 hr by 96-well microdilution broth assay. Conditions: Paraphomopsis obscurans. It counts as functional, organism-based. An outline of the steps:
as §1

Assay [23] relates to Colletotrichum fragariae. As to the kind of experiment: Antifungal activity against Colletotrichum fragariae assessed as size of growth inhibitory zone at concentration of 2 mM in volume of 12 ul of acetone measured after 4 days by TLC based direct bioautography assay. The assay is classed as functional. An outline of the steps: as §2
Assay [24] concerns Colletotrichum acutatum. The assay can be described thus: Antifungal activity against Colletotrichum acutatum assessed as diffuse inhibitory zone at concentration of 2 mM in volume of 2 ul of EtOH measured after 4 days by TLC based direct bioautography assay. The assay is classed as functional, organism-based. An outline of the steps:
(§3)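 Direct TLC bioautography on silica plates against Colletotrichum species. Technical-grade fungicide standards (without formulation) were spotted at 2 µL of 2 mM in 95% ethanol. Inhibitory zone size was read 4 days after treatment. Diffuse zones were taken to mark suppressive activity. Values are means and standard deviations of zone size, with means separated by ANOVA and Fisher's protected LSD (P = 0.05).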

Assay [25] concerns Colletotrichum gloeosporioides. The assay can be described thus: Antifungal activity against Colletotrichum gloeosporioides assessed as diffuse inhibitory zone at concentration of 2 mM in volume of 2 ul of EtOH measured after 4 days by TLC based direct bioautography assay. The assay is classed as functional, organism-based. An outline of the steps: as §3
For assay [26], the system named is Colletotrichum fragariae. As to the kind of experiment: Antifungal activity against Colletotrichum fragariae assessed as size of growth inhibitory zone at concentration of 2 mM in volume of 2 ul of EtOH measured after 4 days by TLC based direct bioautography assay. It counts as functional. An outline of the steps: as §3
In assay [27] the test system is Colletotrichum acutatum. The assay can be described thus: Antifungal activity against Colletotrichum acutatum assessed as size of growth inhibitory zone at concentration of 2 mM in volume of 2 ul of EtOH measured after 4 days by TLC based direct bioautography assay. The assay is classed as functional. An outline of the steps:
as §3

In assay [28] the test system is Colletotrichum gloeosporioides. As to the kind of experiment: Antifungal activity against Colletotrichum gloeosporioides assessed as size of growth inhibitory zone at concentration of 2 mM in volume of 2 ul of EtOH measured after 4 days by TLC based direct bioautography assay. The assay is classed as functional. An outline of the steps:
as §3

The test system of assay [29] is Botrytis cinerea. The assay can be described thus: Antifungal activity against Botryotinia fuckeliana assessed as growth inhibition at 30 uM by 96-well microdilution broth assay. It counts as functional. To be noted: read-out: GI. An outline of the steps: as §1

`CC(C)=CCC[C@](C)(O)[C@@H]1CC=C(C)CC1` (relative stereo) [LEVOMENOL]: the inhibition of growth at 3 µM in the assay with Botrytis cinerea [1] came out at 47.3%. For the same compound, the Activity in the assay on Colletotrichum fragariae [2] was 6.5 mm; with Colletotrichum acutatum [3], 5.5 mm; with Colletotrichum acutatum [4], 11 mm; in the assay with Colletotrichum fragariae [5] it was 8 mm; in [7] it was 5.5 mm; with Colletotrichum fragariae [9], 7 mm. The Activity in assay [10] is 11.5 mm; in [11], 8 mm; in the assay on Colletotrichum fragariae [12] it was 9.5 mm; in the assay with Colletotrichum acutatum [13], 8 mm; in the assay on Colletotrichum acutatum [14], 7.5 mm; in assay [15], 7.5 mm. In addition, the Activity in the assay on Colletotrichum fragariae [16] amounted to 5 mm; in the assay on Colletotrichum acutatum [17] it was 9.5 mm; in assay [20], 9 mm; in the assay on Colletotrichum acutatum [21], 7.5 mm; in assay [22] it was 5 mm; with Colletotrichum fragariae [23], 11.5 mm. Moreover, the “growth inhibition (GI)” value (in the assay on Fusarium oxysporum; in the assay on Colletotrichum acutatum [6]; in the assay with Colletotrichum fragariae [8]; in assay [18]; in the assay with Phomopsis obscurans) was “inactive” throughout. Further, the inhibition of growth at 0.3 µM in the assay with Botrytis cinerea [19] stood at 46.5%.

As for `CO/C=C(/C(=O)OC)c1ccccc1Oc1cc(Oc2ccccc2C#N)ncn1` [AZOXYSTROBIN], the inhibition result (in the assay on Colletotrichum acutatum [24]; in [25]) was “Active” in each case. Further, the Activity with Colletotrichum fragariae [26] is listed as 23 mm.

On to `CCCCNC(=O)n1c(NC(=O)OC)nc2ccccc21` [BENOMYL], for which the inhibition entry (with Colletotrichum acutatum [24]; in assay [25]) was “Active” in each case. In the assay with Colletotrichum fragariae [26], the Activity was 21.3 mm.

For `C=C1CCC[C@]2(C)CC[C@@H](C(C)(C)O)C[C@@H]12` [BETA-EUDESMOL], the Activity (with Colletotrichum fragariae [2]; in assay [7]; in the assay with Colletotrichum acutatum [13]) was 0 mm throughout.

For `C=C1C=CC(C(C)C)CC1` (stereo not drawn) [BETA-PHELLANDRENE], the Activity (in the assay with Colletotrichum fragariae [2]; in assay [7]; with Colletotrichum acutatum [13]) was 0 mm throughout.

Turning to `C=C1CCC2CC1C2(C)C` (stereo not drawn) [BETA-PINENE], the Activity (in the assay with Colletotrichum fragariae [2]; in [7]; in the assay with Colletotrichum acutatum [13]) was 0 mm each time.

For `O=C1C2CC=CCC2C(=O)N1SC(Cl)(Cl)Cl` (stereo not given) [CAPTAN], the Activity in the assay with Colletotrichum fragariae [26] is given as 15 mm; in the assay with Colletotrichum acutatum [27], 11.5 mm; in assay [28], 18.9 mm.

With `Cc1ccc(C(C)C)cc1O` [CARVACROL], the inhibition of growth at 30 µM with Botrytis cinerea [29] came to 36.9%.

With `Cc1cc(C2CC2)nc(Nc2ccccc2)n1` [CYPRODINIL], the inhibition result (in the assay with Colletotrichum acutatum [24]; in assay [25]) was “Active” in each case. In addition, the Activity in the assay on Colletotrichum fragariae [26] amounted to 23 mm.

Take `CCCCCCCCCCCCCCCC(=O)O` [PALMITIC ACID]: the Activity (with Colletotrichum fragariae [2]; in assay [7]; in the assay with Colletotrichum acutatum [13]) was 0 mm each time.
